Laboratory results published in PMC9064382 (RSC Advances, 2019).

Columns and labels:
[1] = biological target: T1, hOATP1B1 (Homo sapiens, UniProt Q9Y6L6); assay type: in vitro ADME
T1 sequence (Q9Y6L6 1-691): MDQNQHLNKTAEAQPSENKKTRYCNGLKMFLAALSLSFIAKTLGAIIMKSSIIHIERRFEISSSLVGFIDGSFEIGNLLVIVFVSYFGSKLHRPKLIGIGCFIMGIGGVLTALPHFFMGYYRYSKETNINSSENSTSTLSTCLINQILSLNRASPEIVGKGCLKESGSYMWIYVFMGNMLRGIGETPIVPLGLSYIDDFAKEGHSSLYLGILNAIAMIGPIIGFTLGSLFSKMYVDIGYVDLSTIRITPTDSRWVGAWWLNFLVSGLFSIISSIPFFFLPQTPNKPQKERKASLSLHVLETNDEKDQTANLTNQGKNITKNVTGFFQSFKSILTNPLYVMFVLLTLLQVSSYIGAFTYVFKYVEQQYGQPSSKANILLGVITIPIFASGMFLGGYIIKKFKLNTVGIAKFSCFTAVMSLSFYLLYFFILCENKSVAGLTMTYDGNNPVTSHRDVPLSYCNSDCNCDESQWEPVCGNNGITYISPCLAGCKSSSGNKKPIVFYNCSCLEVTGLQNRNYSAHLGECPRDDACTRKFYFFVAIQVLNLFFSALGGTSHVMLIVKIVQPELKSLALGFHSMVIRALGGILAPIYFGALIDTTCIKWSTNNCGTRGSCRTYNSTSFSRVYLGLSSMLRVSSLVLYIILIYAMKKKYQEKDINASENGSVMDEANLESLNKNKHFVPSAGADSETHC

[2] = biological target: T2, hOCT1 (Homo sapiens, UniProt O15245); assay: Inhibition of 14C-TEA uptake in hOCT1-transfected cells by liquorice ingredients; assay type: in vitro ADME; conditions: read-out: IC50 on hOCT1; 14C-TEA probe, 5 min
T2 sequence (O15245 1-554): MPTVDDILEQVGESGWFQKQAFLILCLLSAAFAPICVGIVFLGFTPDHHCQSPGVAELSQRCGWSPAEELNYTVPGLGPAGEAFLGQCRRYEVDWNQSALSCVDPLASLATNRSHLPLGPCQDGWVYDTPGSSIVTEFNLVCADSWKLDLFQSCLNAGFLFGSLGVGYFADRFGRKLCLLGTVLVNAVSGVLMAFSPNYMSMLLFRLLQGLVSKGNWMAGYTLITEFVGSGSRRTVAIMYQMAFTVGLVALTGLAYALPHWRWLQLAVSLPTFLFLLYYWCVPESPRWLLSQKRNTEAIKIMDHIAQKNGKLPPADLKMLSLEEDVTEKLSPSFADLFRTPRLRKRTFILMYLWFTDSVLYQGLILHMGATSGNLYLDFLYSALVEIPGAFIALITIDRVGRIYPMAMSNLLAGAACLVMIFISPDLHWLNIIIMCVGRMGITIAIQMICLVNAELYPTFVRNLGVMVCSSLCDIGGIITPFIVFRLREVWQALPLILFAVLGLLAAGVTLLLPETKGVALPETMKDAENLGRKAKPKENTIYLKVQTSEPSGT
Outline: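 Transfected and mock cells were seeded at 2 × 10^5/well and grown 48 h. They were then exposed at 37 °C to test compound at 1, 3, 10, 30 and 100 μmol L−1 (DMSO <0.2%) with either 5 μmol L−1 14C-PAH for 2 min (hOAT1) or 5 μmol L−1 14C-TEA for 5 min (hOCT1). Uptake was stopped with cold DPBS and three rinses, cells lysed in 0.1 mol L−1 NaOH, counted by liquid scintillation (dpm), and IC50 calculated.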

IC50 ([1]; read-out: IC50 on hOATP1B1, 3H-ES probe, 2 min): 1.27 µM | inhibition of hOATP1B1 ([1]; screening at 100 μm): strong inhibitors | IC50 [2]: 14 µM
SMILES: C=CC(C)(C)c1cc(/C=C/C(=O)c2ccc(O)cc2)c(OC)cc1O [licochalcone A]
